This note sets out measurements from PubChem BioAssay AID1453 (NMMLSC, 2008).

Each structure is given as a SMILES string. The list shows a part of the results. Values without a mark were called inactive.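 How the source made its calls: active means inhibition above 50%; inactive means the rest.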

The target in this assay is Broad substrate specificity ATP-binding cassette transporter ABCG2 (Homo sapiens) (UniProt Q9UNQ0). The experiment in a line: ABCG2 efflux pump inhibitors, confirmation, single point, IgMXP3 cells, ABCB1 counter-screen paired (AID 1453).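 Further: 0% = DMSO wells and 100% = nicardipine pump inhibitor wells.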 Conditions: JC-1 efflux, flow cytometry, at 6.6 µM, active compounds read high. The essentials: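 Assay system: ABCG2-expressing IgMXP3 cells / Input: 3 million cells per mL final in well / Compound dosing: 6.6 µM single dose / Schedule: 10 min exposure at 25 °C / Measured by: high-throughput flow cytometry, JC-1 green median fluorescence, 530 ± 20 nm / Read-out basis: percent efflux inhibition scaled between DMSO and nicardipine, autofluorescence-corrected / Controls: nicardipine high, DMSO low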
(In general: The purpose of a counterscreen is to sort out artefacts and off-target activity.)

Chain of Broad substrate specificity ATP-binding cassette transporter ABCG2 (Homo sapiens) (Q9UNQ0 whole entry, looked up): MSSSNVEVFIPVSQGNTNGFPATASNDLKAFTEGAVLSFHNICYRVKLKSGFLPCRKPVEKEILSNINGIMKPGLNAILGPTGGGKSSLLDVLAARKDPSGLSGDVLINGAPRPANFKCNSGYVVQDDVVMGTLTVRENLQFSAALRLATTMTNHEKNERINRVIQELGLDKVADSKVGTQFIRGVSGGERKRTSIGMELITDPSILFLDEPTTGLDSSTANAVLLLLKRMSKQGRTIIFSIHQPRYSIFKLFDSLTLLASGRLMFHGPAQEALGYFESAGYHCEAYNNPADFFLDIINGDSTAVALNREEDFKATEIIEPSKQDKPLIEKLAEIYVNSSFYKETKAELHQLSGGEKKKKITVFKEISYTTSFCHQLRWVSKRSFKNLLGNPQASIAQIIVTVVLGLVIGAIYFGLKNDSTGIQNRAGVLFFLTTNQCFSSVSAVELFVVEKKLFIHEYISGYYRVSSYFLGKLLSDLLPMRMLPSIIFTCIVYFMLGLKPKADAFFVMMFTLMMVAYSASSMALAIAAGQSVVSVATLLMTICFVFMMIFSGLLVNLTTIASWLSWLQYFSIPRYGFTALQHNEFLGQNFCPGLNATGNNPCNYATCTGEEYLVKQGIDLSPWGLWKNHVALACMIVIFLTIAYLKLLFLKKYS

One may read the inhibition as the drop in the measured response relative to a control, in per cent. Take `COC(=O)COc1cc(C)cc2oc(=O)c3c(c12)CCCC3`: the inhibition is 22.6%.
